TAAR1 agonist – human TAAR1 agonism; 360,000 compounds, 0.99% hits; activation, % at 3 µM; AID 624467; CHO RD-HGA16 TAAR1, Fluo-8 calcium fluorescence; vehicle wells 0%, saturating PEA agonist 100%; Q96RJ0;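 active means activation above the mean activation of all test compounds in the run plus 3 SD, cut at about 38% in these data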
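test system = CHO RD-HGA16 cells carrying human TAAR1 plus Gα16 | schedule = 17-24 h seeding, 75 min 37 °C dye, 30 min RT | compound dosing = 3 µM single concentration | control set = DMSO and PEA EC100 | replicates = n 1 | signal = Fluo-8 fluorescence, 5 s baseline then 140 s kinetic read | measure = percent activation vs PEA EC100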
OX1R antag-1 – antagonists of human orexin 1 receptor (OX1R); O43613; OX1R-expressing cells, FRET antagonist read-out; inhibition, % at 6.6 µM; 330,000 compounds, 1.8% hits; AID 485270; in the data active means inhibition mostly above about 38%, no sharp cut-off; inactive means mostly below about 40%;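 further: 0% = agonist challenge alone and 100% = reference antagonist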
Target sequence (O43613 whole entry, looked up): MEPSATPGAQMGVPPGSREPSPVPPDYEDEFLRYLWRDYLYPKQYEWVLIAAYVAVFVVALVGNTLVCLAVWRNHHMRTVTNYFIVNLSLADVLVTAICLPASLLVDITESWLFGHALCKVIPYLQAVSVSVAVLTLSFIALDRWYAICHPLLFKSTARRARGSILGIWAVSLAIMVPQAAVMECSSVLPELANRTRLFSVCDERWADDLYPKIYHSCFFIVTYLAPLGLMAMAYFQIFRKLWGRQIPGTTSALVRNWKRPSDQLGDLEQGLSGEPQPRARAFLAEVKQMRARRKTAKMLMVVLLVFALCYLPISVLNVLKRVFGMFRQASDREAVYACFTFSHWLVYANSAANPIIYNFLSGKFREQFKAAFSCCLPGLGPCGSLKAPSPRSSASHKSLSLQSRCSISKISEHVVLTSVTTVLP
OX1R antag-2 – blocks the human orexin 1 receptor | O43613 | CHO/OX1R cells, Fluo-8 calcium fluorescence, orexin A | inhibition, % at 5 µM | 330,000 compounds, 0.43% hits | AID 434989;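 active means inhibition above its plate's threshold, mean inhibition of all tested compounds on the plate plus 3 SD, cut at about 37% in these data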;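 further: 0% = orexin A challenge wells and 100% = SB-334867-A antagonist wells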
CHO parental Ca – signal in parental CHO cells, OX1R antagonist counter-screen. parental CHO-K1, ATP-induced calcium, Fluo-8 fluorescence. inhibition, % at 5.6 µM. 330,000 compounds, 0.63% hits;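 active means inhibition above that plate's mean sample inhibition plus 3 SD, cut at about 26% in these data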;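 further: 0% = ATP-challenged DMSO wells and 100% = DMSO wells without ATP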
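Assay system: parental CHO cells; Read-out basis: percent inhibition of ATP-evoked calcium rise, normalized to controls; Benchmarks: ATP and no-ATP DMSO wells; Compound dosing: single nominal dose of 5.6 µM per compound; Signal: Fluo-8 calcium dye fluorescence; Also added: ATP as calcium-mobilizing challenge; Repeats: singlicate.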
TAAR1 antagonist – human TAAR1 antagonism | Q96RJ0 | CHO RD-HGA16 TAAR1, Fluo-8 calcium fluorescence, antagonist | inhibition, % at 3 µM | 360,000 compounds, 1.5% hits;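 active means inhibition above a per-plate cutoff, the mean inhibition of test compounds on that plate plus 3 SD, cut at about 49% in these data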;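 further: 0% = DMSO plus EC80 beta-PEA response and 100% = DMSO alone without agonist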
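Assay system: RD-HGA16 CHO cells with stable hTAAR1 and Gα16 / Reagent: EC80 β-phenethylamine stimulus / Doses: 3 µM, single point / Timing: dye loading 75 min at 37 °C, then 30 min room temperature / Measured by: Fluo-8 intracellular calcium dye fluorescence, real-time kinetic reads / Controls: vehicle wells and EC80 agonist wells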
Numbers without * were called inactive; . = no result given. The list is not random: actives were taken first. Their share in the collection is about 4%.

SMILES | TAAR1 agonist | OX1R antag-1 | OX1R antag-2 | CHO parental Ca | TAAR1 antagonist
Cc1ccccc1-n1nnnc1SCC(C)C | 6 | 17 | -24 | -13 | -6
O=S(=O)(NCC(Nc1ccccc1)c1ccccc1)c1ccc(Cl)cc1 (stereo not drawn) | -1 | 21 | 9 | -17 | 51*
C[C@H](c1ccccc1)N1C[C@@H](COCc2ccccc2)Oc2cccc(F)c2S1(=O)=O | 2 | . | . | . | 10
CS(=O)(=O)Nc1cccc(NC(=O)c2cccc3c(-c4cccc(C(N)=O)c4)coc23)c1 | 8 | . | . | . | 66*
CCN(CC)C(=O)Cn1cc(C(=O)C(=O)NCCc2c[nH]c3ccccc23)c2ccccc21 | 4 | 46* | 6 | -6 | 9
COc1ccc(S(=O)(=O)Nc2ccc(S(=O)(=O)Nc3nccs3)cc2)cc1 | 3 | 22 | -5 | 6 | 8
COc1ccccc1CNc1nc(NCCNC(C)=O)c2sccc2n1 | 2 | . | . | . | -4
C=CCN=C1NC(c2ccc(C(F)(F)F)cc2)C(C(=O)OC)=C(C)N1Cc1ccccc1C(F)(F)F (stereo not drawn) | 6 | . | . | . | 12
O=C(c1c[nH]c2ccccc12)C(O)C(c1ccccc1)N1CCOCC1 (stereo not drawn) | 9 | 16 | -44 | -9 | 1
O=C(COC(=O)c1cccc(C(F)(F)F)c1)NCc1ccccc1 | 2 | 32 | 10 | 49* | -17
CN(C)/C=C/c1[nH]c(=O)[nH]c(=O)c1[N+](=O)[O-] | 0 | 19 | -13 | -4 | 1
Cc1[nH]c2ccccc2c1C(C[N+](=O)[O-])c1ccco1 (stereo not drawn) | -2 | 27 | -2 | -9 | -4
COc1ccc(COc2ccccc2C(=O)NCc2ccccc2)cc1F | 10 | 31 | 6 | 34* | 71*
O=C(NCCNC1CCC(c2ccccc2)CC1)c1cccs1 (stereo not drawn) | 8 | 22 | -28 | -18 | -13
Cc1cccc(NC(=S)/N=C(\N)Nc2nc(C)c3ccccc3n2)c1 | 0 | 76* | 12 | -8 | -18
COc1ccc(NC(=O)c2cc(-c3cc(F)ccc3OC)n[nH]2)c(OC)c1 | 7 | . | . | . | 50*
CNc1cc(-c2cccc(OC)c2F)nc2ccnn12 | -2 | . | . | . | -3
COc1ccc2nc(NC(=O)Nc3ccccc3OC)sc2c1 | 7 | 66* | 14 | -12 | -1
CCN(Cc1ccccc1)C(=O)COc1cc(=O)n(CC)c2ccccc12 | 4 | 58* | -11 | -12 | 22
O=C1N[C@@H](Cc2c[nH]c3ccccc23)COC(=O)[C@@H](Cc2ccc(F)cc2)C/C=C\C[C@H]1CC(=O)N(CCO)Cc1ccccc1 | 10 | 10 | 49 | -6 | 55*
CCN(C(=O)COC(=O)c1ccc(O)cc1O)c1c(N)n(Cc2ccccc2)c(=O)[nH]c1=O | 4 | 2 | -9 | -14 | 11
Cc1ccc(OCc2cc(C(=O)N(C)CCc3ccccn3)no2)cn1 | 12 | 20 | 1 | -6 | -44
COc1ccc(C(=O)N/N=C/c2ccc(OC(=O)c3ccccc3)cc2)cc1 | 8 | 12 | -14 | -3 | -9
COc1ccc(C2C(C(=O)c3ccccc3)N3c4ccccc4C=CC3C2[N+](=O)[O-])cc1 (stereo not drawn) | 43* | . | . | . | 19
CC(=O)Nc1ccc(S(=O)(=O)NCCc2ccc3c(c2)OCCO3)cc1 | 6 | . | . | . | -23
SMILES | TAAR1 agonist | OX1R antag-1 | OX1R antag-2 | CHO parental Ca | TAAR1 antagonist
CCCN1C(=O)c2ccc(C(=O)Nc3nccs3)cc2C1=O | 6 | 45* | -7 | -6 | 27
C[C@H](c1ccccc1)N1C[C@@H](COCc2ccccc2)Oc2cccc(Oc3ccc(C(C)(C)C)cc3)c2S1(=O)=O | 2 | . | . | . | -3
Cc1cc(C)n2nc(C(=O)N/N=C/c3cccs3)nc2n1 | 0 | 35* | -19 | -3 | -7
Cc1sc2nc3ccc(N4CCCC4)nn3c(=O)c2c1C | 1 | 48* | -15 | 1 | -10
COc1ccc(C(=O)NC(=S)NNC(=O)c2ccc(NC(=O)C(C)C)cc2)cc1 | 3 | -1 | -2 | -9 | -17
COC(=O)c1cc2c(c3c4cc(F)ccc4n(C(=O)c4ccccc4)c13)C(=O)N(C1CCCCC1)C2 | 0 | . | . | . | 0
Cc1ccc(C(=O)OCC(=O)NNC(=O)COc2ccc(Cl)cc2)c(O)c1 | 1 | 14 | -16 | -6 | -22
O=C(COC(=O)c1ccc([N+](=O)[O-])s1)NC(=O)NCc1ccccc1 | 13 | 49* | -7 | -7 | 4
Cc1ccc(S(=O)(=O)/N=C2\C=C(NS(=O)(=O)c3ccccc3)C(=O)c3ccccc32)cc1 | 3 | . | . | . | 7
CCCCNc1c(CC(C)C)nc2nc(C)cc(C)n12 | -1 | . | . | . | -4
COc1ccc(C(=O)c2sc(Nc3cccc(OC)c3)c(C(=O)Nc3cccc(C)c3C)c2N)cc1 | 38* | 1 | 29 | 60* | 32
CC(C)c1ccc(Nc2nnc(SCC(=O)NCC3CCCO3)s2)cc1 (stereo not drawn) | 1 | 12 | -13 | -25 | -1
COc1ccc(-c2nc(CS(=O)CC(=O)NCc3ccc(F)cc3)c(C)o2)cc1 (stereo not drawn) | -1 | 11 | -34 | -23 | -4
CCOC(=O)c1ccc(NC(=O)Nc2ccc(F)cc2)cc1 | 35 | 52* | 1 | 22 | 14
FC(F)(F)c1cc(-c2cccs2)nc2ncnn12 | 7 | 62* | -6 | 4 | -9
Cc1ccc2c(c1)C(=O)C(=O)N2Cc1ccc(C(F)(F)F)cc1 | 14 | -6 | 0 | 0 | 55*
O=C(NCc1ccccc1)C(C1CC1)n1c(=O)c(-c2ccco2)nc2ccccc21 (stereo not drawn) | 2 | . | . | . | 4
Cc1ccc(C(=O)Nc2cccc(C(=O)NCc3ccccc3)c2)o1 | 2 | 11 | 0 | -13 | 17
CCOC(=O)c1c(C)[nH]c(C)c1C(=O)COC(=O)COc1ccc(Cl)c(C)c1 | 0 | . | . | . | 25
CCN(CC(=O)Nc1c(F)cccc1F)C(=O)CNC(=O)c1ccc(Br)o1 | 0 | 60* | -22 | -9 | -2
COCCCn1c(=N)c(C(=O)NCc2ccc3c(c2)OCO3)cc2c(=O)n3cccc(C)c3nc21 | 1 | . | . | . | -14
CN(C)c1ccc(-c2nnc(-c3ccccc3F)o2)cc1 | 1 | 51* | -5 | -7 | 1
N=c1c(C(=O)NC2CCCC2)cc2c(=O)n3ccccc3nc2n1CC1CCCO1 (stereo not drawn) | -1 | 50* | 0 | -15 | -8
COc1cc(NC(=O)c2ccc(S(=O)(=O)N(C)c3ccccc3OC)cc2)cc(OC)c1 | 2 | 15 | 12 | 1 | 43
CCc1ccc(NC(=O)c2nc(S(=O)(=O)Cc3ccccc3)ncc2Cl)cc1 | -1 | 24 | 63* | 57* | 37
